The source of these data is ChEMBL document CHEMBL1135185, “Synthesis and PTP1B inhibition of 1,2-naphthoquinone derivatives as potent anti-diabetic agents” (Bioorg Med Chem Lett, 2002).

Experiment [1] concerns the target T1, M-phase inducer phosphatase 2 (Homo sapiens, UniProt P30305).
T1 sequence (P30305 whole entry): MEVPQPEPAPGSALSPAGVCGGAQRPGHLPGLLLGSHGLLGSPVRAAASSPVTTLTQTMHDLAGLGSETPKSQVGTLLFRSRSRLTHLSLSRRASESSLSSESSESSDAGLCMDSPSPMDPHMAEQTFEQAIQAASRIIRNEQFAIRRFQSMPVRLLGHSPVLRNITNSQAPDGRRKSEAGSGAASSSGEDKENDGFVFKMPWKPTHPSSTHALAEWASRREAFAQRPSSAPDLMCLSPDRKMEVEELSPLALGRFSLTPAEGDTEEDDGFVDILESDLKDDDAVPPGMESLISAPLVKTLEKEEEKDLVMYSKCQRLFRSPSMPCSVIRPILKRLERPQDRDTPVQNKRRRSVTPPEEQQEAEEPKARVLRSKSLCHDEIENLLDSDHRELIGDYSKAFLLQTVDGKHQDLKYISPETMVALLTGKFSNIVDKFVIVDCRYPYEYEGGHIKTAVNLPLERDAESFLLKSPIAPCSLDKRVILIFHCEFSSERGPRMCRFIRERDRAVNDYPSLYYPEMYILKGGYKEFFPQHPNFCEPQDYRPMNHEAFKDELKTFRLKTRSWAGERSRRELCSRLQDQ
Put plainly: In vitro inhibitory activity against recombinant human Cdc25B using fluorescein diphosphate (FDP) as a substrate.

Experiment [2] can be described thus: In vitro inhibitory activity against recombinant […] Yop using fluorescein diphosphate (FDP) as a substrate.
The target in experiment [3] is T2, Receptor-type tyrosine-protein phosphatase C (Homo sapiens, UniProt P08575).
T2 sequence (P08575 whole entry): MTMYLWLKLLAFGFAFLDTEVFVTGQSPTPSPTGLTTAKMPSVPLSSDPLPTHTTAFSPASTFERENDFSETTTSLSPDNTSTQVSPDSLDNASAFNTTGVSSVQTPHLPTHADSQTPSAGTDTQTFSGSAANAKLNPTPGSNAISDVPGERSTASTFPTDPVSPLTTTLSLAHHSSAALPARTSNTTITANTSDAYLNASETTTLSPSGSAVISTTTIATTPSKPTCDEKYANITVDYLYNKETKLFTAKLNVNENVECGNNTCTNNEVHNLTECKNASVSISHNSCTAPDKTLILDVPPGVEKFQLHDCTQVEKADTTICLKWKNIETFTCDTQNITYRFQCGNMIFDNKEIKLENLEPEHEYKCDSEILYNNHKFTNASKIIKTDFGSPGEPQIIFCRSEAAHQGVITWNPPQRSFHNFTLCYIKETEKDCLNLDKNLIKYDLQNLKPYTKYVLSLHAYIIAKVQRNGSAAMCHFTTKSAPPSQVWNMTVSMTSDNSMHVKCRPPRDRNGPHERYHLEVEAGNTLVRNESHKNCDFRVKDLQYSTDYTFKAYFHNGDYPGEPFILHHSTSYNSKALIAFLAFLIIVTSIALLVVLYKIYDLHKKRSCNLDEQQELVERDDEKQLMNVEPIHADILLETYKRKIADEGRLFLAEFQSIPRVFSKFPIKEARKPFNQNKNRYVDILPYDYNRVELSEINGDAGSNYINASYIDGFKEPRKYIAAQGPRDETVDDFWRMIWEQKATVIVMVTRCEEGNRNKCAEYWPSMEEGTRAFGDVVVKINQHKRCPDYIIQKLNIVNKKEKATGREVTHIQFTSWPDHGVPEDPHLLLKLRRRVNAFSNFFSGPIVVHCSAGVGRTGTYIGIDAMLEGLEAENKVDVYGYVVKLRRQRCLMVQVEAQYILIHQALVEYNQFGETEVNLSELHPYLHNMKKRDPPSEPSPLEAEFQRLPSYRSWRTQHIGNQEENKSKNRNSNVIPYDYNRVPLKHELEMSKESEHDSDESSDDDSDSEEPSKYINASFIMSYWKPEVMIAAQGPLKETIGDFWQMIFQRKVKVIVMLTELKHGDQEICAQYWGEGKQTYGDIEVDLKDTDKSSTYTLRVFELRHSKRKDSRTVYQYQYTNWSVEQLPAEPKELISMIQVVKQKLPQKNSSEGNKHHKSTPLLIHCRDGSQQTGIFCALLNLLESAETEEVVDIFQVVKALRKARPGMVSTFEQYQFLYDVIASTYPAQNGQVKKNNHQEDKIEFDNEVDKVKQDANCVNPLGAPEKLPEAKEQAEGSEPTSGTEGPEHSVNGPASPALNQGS
In words: In vitro inhibitory activity against recombinant human CD45 using fluorescein diphosphate (FDP) as a substrate.

Experiment [4] is described as follows: In vitro inhibitory activity against recombinant human PPI using fluorescein diphosphate (FDP) as a substrate.
The target of experiment [5] is T3, Tyrosine-protein phosphatase non-receptor type 1 (Homo sapiens, UniProt P18031).
T3 sequence (P18031 whole entry): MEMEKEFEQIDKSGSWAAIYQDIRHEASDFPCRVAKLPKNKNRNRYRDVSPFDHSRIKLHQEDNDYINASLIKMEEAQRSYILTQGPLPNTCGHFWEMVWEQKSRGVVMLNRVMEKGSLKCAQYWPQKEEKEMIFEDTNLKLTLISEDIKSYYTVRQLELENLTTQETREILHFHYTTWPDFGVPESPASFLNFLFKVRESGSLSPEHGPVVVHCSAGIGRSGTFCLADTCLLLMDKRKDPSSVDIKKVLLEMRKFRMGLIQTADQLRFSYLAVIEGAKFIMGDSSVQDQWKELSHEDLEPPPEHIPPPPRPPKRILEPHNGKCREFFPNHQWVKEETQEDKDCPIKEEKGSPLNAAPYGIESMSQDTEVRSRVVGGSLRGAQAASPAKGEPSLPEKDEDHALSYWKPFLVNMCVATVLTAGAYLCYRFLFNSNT
In words: In vitro inhibitory activity against recombinant human protein-tyrosine phosphatase 1B (PTP1B) using fluorescein diphosphate (FDP) as a substrate. To be noted: read-out: IC50. In short, it runs like this:
(§1)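 Recombinant human PTP1B enzyme, fluorescein diphosphate (FDP) as substrate. Enzyme activity was followed by fluorescence measurement. IC50 values were obtained by direct regression curve analysis.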

Experiment [6] addresses Receptor-type tyrosine-protein phosphatase F (Homo sapiens, UniProt P10586). In words: In vitro inhibitory activity against recombinant human LAR using fluorescein diphosphate (FDP) as a substrate.
In the next experiment the test system is Mus musculus. Put plainly: In vivo test to determine the ability to reduce plasma glucose levels in ob/ob mice at oral dose of 25 mg/kg/day for 5 days; Active. The format is functional, organism-based.
Experiment [7] deals with T3, Tyrosine-protein phosphatase non-receptor type 1. Put plainly: Inhibition of human Protein-tyrosine phosphatase 1B (PTP1B) using fluorescein diphosphate (FDP). In short, it runs like this:
as §1

Activity calls are given as the source filed them. No cut-off for these calls is given here.

Chain of Receptor-type tyrosine-protein phosphatase F (P10586 whole entry): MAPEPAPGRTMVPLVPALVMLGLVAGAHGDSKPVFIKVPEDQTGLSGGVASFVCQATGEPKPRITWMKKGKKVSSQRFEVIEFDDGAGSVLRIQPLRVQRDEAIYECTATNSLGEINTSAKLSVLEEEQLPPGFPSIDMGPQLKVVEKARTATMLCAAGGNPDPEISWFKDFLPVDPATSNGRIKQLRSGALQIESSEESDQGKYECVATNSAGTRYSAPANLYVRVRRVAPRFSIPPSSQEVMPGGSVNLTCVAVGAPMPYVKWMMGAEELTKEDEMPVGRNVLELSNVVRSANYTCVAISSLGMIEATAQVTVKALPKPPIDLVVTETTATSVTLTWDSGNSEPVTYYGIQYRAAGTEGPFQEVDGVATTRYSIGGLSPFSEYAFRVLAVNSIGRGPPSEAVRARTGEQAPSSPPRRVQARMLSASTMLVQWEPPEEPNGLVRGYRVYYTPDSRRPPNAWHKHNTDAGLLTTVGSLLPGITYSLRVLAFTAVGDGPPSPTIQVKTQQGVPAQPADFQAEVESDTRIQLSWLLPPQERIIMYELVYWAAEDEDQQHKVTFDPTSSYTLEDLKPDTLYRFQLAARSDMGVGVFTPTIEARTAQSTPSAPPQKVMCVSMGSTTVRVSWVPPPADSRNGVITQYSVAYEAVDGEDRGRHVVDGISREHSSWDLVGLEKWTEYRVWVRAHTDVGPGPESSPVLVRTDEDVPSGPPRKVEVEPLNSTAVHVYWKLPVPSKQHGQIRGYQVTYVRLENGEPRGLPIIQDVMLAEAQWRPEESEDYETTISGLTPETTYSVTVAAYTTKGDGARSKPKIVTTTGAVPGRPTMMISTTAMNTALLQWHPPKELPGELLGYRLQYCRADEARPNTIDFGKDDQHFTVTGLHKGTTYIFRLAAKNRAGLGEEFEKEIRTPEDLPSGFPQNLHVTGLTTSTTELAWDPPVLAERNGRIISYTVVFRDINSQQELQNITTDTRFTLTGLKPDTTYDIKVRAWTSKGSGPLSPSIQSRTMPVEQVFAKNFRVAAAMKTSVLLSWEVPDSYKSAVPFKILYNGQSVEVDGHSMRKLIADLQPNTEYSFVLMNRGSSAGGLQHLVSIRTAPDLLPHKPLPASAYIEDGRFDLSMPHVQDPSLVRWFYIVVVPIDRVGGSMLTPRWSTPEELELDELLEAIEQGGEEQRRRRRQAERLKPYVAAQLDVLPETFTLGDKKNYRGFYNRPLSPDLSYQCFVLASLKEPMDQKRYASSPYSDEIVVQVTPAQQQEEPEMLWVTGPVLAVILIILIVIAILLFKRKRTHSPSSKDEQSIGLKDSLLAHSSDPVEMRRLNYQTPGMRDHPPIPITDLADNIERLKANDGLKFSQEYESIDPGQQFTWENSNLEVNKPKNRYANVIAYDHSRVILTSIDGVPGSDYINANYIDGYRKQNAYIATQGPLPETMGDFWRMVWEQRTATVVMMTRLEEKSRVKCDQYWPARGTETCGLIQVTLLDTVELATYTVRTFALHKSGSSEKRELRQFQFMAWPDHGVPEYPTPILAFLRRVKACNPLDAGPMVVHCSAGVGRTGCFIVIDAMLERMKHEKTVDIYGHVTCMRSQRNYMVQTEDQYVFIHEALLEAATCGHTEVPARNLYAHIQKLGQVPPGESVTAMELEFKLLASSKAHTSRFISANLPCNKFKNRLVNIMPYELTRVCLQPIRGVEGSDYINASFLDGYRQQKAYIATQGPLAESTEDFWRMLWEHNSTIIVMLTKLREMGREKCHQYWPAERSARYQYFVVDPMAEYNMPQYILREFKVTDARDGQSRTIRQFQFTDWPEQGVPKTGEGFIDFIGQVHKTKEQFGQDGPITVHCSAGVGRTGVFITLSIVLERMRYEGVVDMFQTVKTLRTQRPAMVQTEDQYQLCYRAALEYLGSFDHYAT

For `O=C1C=C(c2ccccc2)c2ccccc2C1=O`, the IC50 (commonly the concentration that inhibits the measured activity by half) in experiment [1] is 9.52 µM; in experiment [2], 21.1 µM; in experiment [3] it was 0.84 µM; in experiment [4], 8.37 µM; in experiment [5] it was 0.86 µM.
On to `O=C1C=C(C2CCCCC2)c2ccccc2C1=O`, for which the IC50 in experiment [1] was found to be 3 µM; in experiment [2] it was 17.9 µM; in experiment [3], 3.27 µM; in experiment [4], 8.06 µM; in experiment [5], 0.32 µM; in experiment [6] it was 8.99 µM.
`CC(C)(C)OC(=O)COc1ccc(CC2=C(n3ccc4ccccc43)c3ccccc3C(=O)C2=O)cc1`: in the experiment with Mus musculus, the Reduction entry was “Active”. In experiment [7], this compound gave an IC50 of 0.65 µM.
Regarding `O=C1C=C(c2c[nH]c3ccccc23)c2ccccc2C1=O`, the IC50 was found to be 1.95 µM in experiment [1]; 25.6 µM in experiment [2]; 3.07 µM in experiment [3]; 3.19 µM in experiment [4]; 1.13 µM in experiment [5]; 10.2 µM in experiment [6].
As for `COC(=O)c1ccc(C2=CC(=O)C(=O)c3ccccc32)cc1`, the IC50 is 2.13 µM in experiment [1], 12 µM in experiment [2], 1.65 µM in experiment [3] and 1.54 µM in experiment [5].
